# Source: ChEMBL document CHEMBL3259714, “Pyrazolo[4,3-e][1,2,4]triazine sulfonamides as carbonic anhydrase inhibitors with antitumor activity” (Bioorg Med Chem, 2014)
# Columns and labels:
# Carbonic anhydrase 1 = Carbonic anhydrase 1 (Homo sapiens, UniProt P00915); experiment: Inhibition of human carbonic anhydrase 1-mediated CO2 hydration preincubated for 15 mins by stopped-flow assay
# Carbonic anhydrase 2 = Carbonic anhydrase 2 (Homo sapiens, UniProt P00918); experiment: Inhibition of human carbonic anhydrase 2-mediated CO2 hydration preincubated for 15 mins by stopped-flow assay
# Carbonic anhydrase 9 = Carbonic anhydrase 9 (Homo sapiens, UniProt Q16790); experiment: Inhibition of human carbonic anhydrase 9-mediated CO2 hydration preincubated for 15 mins by stopped-flow assay
# Carbonic anhydrase 12 = Carbonic anhydrase 12 (Homo sapiens, UniProt O43570); experiment: Inhibition of human carbonic anhydrase 12-mediated CO2 hydration preincubated for 15 mins by stopped-flow assay
# MCF7 [1] = experiment: Cytotoxicity against human MCF7 cells assessed as growth inhibition after 24 hrs by MTT assay; type: functional, cell-based; details: for IC50: MCF7, 24 h
# Procedure, shortened: (§1)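 Confluent cells in 6-well plates treated 24 h with a range of concentrations, then washed with PBS. MTT (0.5 mg/ml in PBS) added for 4 h at 37 °C, 5% CO₂. Dye dissolved in 0.1 mol/l HCl in isopropanol and read at 570 nm. Viability given as % of untreated control, run in triplicate. IC50 taken from dose-response curves as 50% viable cells versus control.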
# MDA-MB-231 [2] = experiment: Cytostatic activity against human MDA-MB-231 cells assessed as inhibition of DNA synthesis after 24 hrs by [3H]thymidine incorporation assay; type: functional, cell-based
# Procedure, shortened: (§2)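 Cells kept in DMEM with 10% FBS and penicillin/streptomycin at 37 °C. Seeded in 6-well plates and grown to about 80% confluency, in DMEM without phenol red with 10% CPSR1. Exposed to a range of concentrations plus 0.5 μCi [³H]-thymidine for 24 h at 37 °C. Cells trypsinized and washed with cold PBS until wash dpm matched the reagent control. Uptake counted by liquid scintillation as dpm/well. IC50 is mean ± S.D. of four independent experiments.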
# MDA-MB-231 [3] = experiment: Cytotoxicity against human MDA-MB-231 cells assessed as growth inhibition after 24 hrs by MTT assay; type: functional, cell-based; details: for IC50: MDA-MB-231, 24 h; procedure, shortened: as §1
# MCF7 [4] = experiment: Cytostatic activity against human MCF7 cells assessed as inhibition of DNA synthesis after 24 hrs by [3H]thymidine incorporation assay; type: functional, cell-based; procedure, shortened: as §2
# MDA-MB-231 [5] = experiment: Inhibition of collagen synthesis in human MDA-MB-231 cells assessed as 5-[3H]-proline incorporation into proteins susceptible to action of bacterial collagenase after 24 hrs; type: functional, cell-based
# Procedure, shortened: (§3)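 Cells labelled 24 h in growth medium with 5-[³H]proline (5 μCi/mL, 28 Ci/mmol) at a range of compound concentrations. Collagen share of incorporated label found by digesting proteins with purified Clostridium histolyticum collagenase (Peterkofsky method). Cell and medium fractions combined. IC50 is the mean ± S.D. of three independent experiments run in duplicate.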
# MCF7 [6] = experiment: Inhibition of collagen synthesis in human MCF7 cells assessed as 5-[3H]-proline incorporation into proteins susceptible to action of bacterial collagenase after 24 hrs; type: functional, cell-based; procedure, shortened: as §3
# Carbonic anhydrase 1, sequence (P00915 whole entry): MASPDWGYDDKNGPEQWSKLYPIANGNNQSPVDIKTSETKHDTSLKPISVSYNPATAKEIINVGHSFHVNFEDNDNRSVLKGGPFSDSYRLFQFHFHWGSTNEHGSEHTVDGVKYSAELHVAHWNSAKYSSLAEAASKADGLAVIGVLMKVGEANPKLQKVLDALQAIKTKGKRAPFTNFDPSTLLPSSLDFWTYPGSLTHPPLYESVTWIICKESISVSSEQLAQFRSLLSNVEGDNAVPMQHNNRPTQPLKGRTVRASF
# Carbonic anhydrase 12, sequence (O43570 whole entry): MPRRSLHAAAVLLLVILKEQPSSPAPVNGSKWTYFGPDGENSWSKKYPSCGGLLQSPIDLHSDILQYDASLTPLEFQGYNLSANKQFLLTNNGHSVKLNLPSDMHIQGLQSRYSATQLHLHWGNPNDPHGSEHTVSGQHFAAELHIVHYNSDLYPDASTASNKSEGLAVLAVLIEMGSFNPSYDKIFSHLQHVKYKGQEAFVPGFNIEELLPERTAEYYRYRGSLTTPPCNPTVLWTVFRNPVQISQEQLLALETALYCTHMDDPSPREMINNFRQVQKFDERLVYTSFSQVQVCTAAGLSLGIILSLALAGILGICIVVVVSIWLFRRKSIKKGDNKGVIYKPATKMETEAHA
Structure (SMILES),Ki (Carbonic anhydrase 1) [µM],Ki (Carbonic anhydrase 2) [µM],Ki (Carbonic anhydrase 9) [µM],Ki (Carbonic anhydrase 12) [µM],growth inhibition (GI) (MCF7 [1]),IC50 (MCF7 [1]) [µM],IC50 (MDA-MB-231 [2]) [µM],inhibition (MDA-MB-231 [2]),growth inhibition (GI) (MDA-MB-231 [3]),IC50 (MDA-MB-231 [3]) [µM],IC50 (MCF7 [4]) [µM],inhibition (MCF7 [4]),IC50 (MDA-MB-231 [5]) [µM],IC50 (MCF7 [6]) [µM]
Cc1nn(C)c2nnc(Nc3ccccc3)nc12,> 50,0.826,0.082,0.009,–,–,–,–,–,–,–,–,–,–
Cc1nn(C)c2nnc(S(C)(=O)=O)nc12,> 50,0.774,0.089,0.0066,–,–,–,–,–,–,–,–,–,–
CCOc1ccc(S(=O)(=O)N2CCCC2)cc1-c1nnc2c(n1)c(C)nn2C,–,–,–,–,Dose-dependent effect,112,159,Dose-dependent effect,Dose-dependent effect,120,130,Dose-dependent effect,–,–
Cc1nn(C)c2nnc(Nc3ccc(S(=O)(=O)NCCO)cc3)nc12,> 50,0.772,0.0265,0.0075,–,–,–,Dose-dependent effect,–,–,–,Dose-dependent effect,> 200,> 200
Cc1nn(C)c2nnc(Nc3ccc(S(=O)(=O)N4CCCC4)cc3)nc12,> 50,0.0063,0.652,0.0081,–,–,–,Dose-dependent effect,–,–,–,Dose-dependent effect,> 200,> 200
Cc1nn(C)c2nnc(Nc3ccc(S(=O)(=O)N4CCNCC4)cc3)nc12,> 50,0.703,> 50,0.0057,–,–,–,Dose-dependent effect,–,–,–,Dose-dependent effect,180,175
CCOc1ccc(S(=O)(=O)N2CCOCC2)cc1-c1nnc2c(n1)c(C)nn2C,–,–,–,–,Dose-dependent effect,181,160,Dose-dependent effect,Dose-dependent effect,189,148,Dose-dependent effect,–,–
Cc1nn(C)c2nnc(Nc3ccc(S(=O)(=O)N4CCOCC4)cc3)nc12,–,–,–,–,–,–,–,Dose-dependent effect,–,–,–,Dose-dependent effect,> 200,> 200
Cc1nn(C)c2nnc(Nc3ccc(S(=O)(=O)N4CCCNCC4)cc3)nc12,> 50,0.918,> 50,0.0059,–,–,–,Dose-dependent effect,–,–,–,Dose-dependent effect,135,133
CCOc1ccc(S(=O)(=O)N2CCN(C)CC2)cc1-c1nnc2c(n1)c(C)nn2C,–,–,–,–,Dose-dependent effect,110,152,Dose-dependent effect,Dose-dependent effect,115,140,Dose-dependent effect,–,–
O=C(O)CCCc1ccc(N(CCCl)CCCl)cc1 [CHLORAMBUCIL],–,–,–,–,Dose-dependent effect,–,–,Dose-dependent effect,Dose-dependent effect,–,–,Dose-dependent effect,72,52
Cc1nn(C)c2nnc(Nc3ccc(S(N)(=O)=O)cc3)nc12,0.27,0.008,0.0438,0.0079,–,–,–,–,–,–,–,–,–,–
CCOc1ccc(S(=O)(=O)N2CCNCC2)cc1-c1nnc2c(n1)c(C)nn2C,–,–,–,–,Dose-dependent effect,172,164,Dose-dependent effect,Dose-dependent effect,182,150,Dose-dependent effect,–,–
CCOc1ccc(S(=O)(=O)NCCN)cc1-c1nnc2c(n1)c(C)nn2C,–,–,–,–,Dose-dependent effect,190,200,Dose-dependent effect,Dose-dependent effect,> 200,> 200,Dose-dependent effect,–,–
Cc1nn(C)c2nnc(Nc3ccc(S(=O)(=O)N4CCCCC4)cc3)nc12,> 50,0.492,> 50,0.0062,–,–,–,Dose-dependent effect,–,–,–,Dose-dependent effect,145,163
Cc1nn(C)c2nnc(Nc3ccc(S(=O)(=O)NCCN)cc3)nc12,> 50,0.0621,0.0237,0.0071,–,–,–,Dose-dependent effect,–,–,–,Dose-dependent effect,95,112
Cc1nn(C)c2nnc(Nc3ccc(S(=O)(=O)NCCN4CCOCC4)cc3)nc12,> 50,0.719,0.824,0.0062,–,–,–,Dose-dependent effect,–,–,–,Dose-dependent effect,137,140
Cc1nn(C)c2nnc(Nc3ccc(S(=O)(=O)N4CCN(C)CC4)cc3)nc12,> 50,0.667,> 50,0.0053,–,–,–,Dose-dependent effect,–,–,–,Dose-dependent effect,58,47
CCOc1ccc(S(=O)(=O)N2CCCCC2)cc1-c1nnc2c(n1)c(C)nn2C,–,–,–,–,Dose-dependent effect,105,126,Dose-dependent effect,Dose-dependent effect,98,112,Dose-dependent effect,–,–
CCOc1ccc(S(=O)(=O)NCCN2CCOCC2)cc1-c1nnc2c(n1)c(C)nn2C,–,–,–,–,Dose-dependent effect,132,156,Dose-dependent effect,Dose-dependent effect,136,145,Dose-dependent effect,–,–
CCOc1ccc(S(=O)(=O)N2CCCNCC2)cc1-c1nnc2c(n1)c(C)nn2C,–,–,–,–,Dose-dependent effect,123,115,Dose-dependent effect,Dose-dependent effect,130,129,Dose-dependent effect,–,–
CCOc1ccc(S(=O)(=O)NCCO)cc1-c1nnc2c(n1)c(C)nn2C,–,–,–,–,Dose-dependent effect,> 200,> 200,Dose-dependent effect,Dose-dependent effect,> 200,> 200,Dose-dependent effect,–,–
